Assay results of several laboratories.
Protocols differ between the studies behind these lines.
Action: inhibitor
EGFR L858R/T790M: Epidermal growth factor receptor (EGFR, Homo sapiens, UniProt P00533, L858R/T790M)
EGFR: Epidermal growth factor receptor (EGFR, Homo sapiens, UniProt P00533)
EGFR L858R: Epidermal growth factor receptor (EGFR, Homo sapiens, UniProt P00533, L858R)

Structure (SMILES) | target | read-out | method | cells | concentration | inhibition [%]
C/C=C/C(=O)Nc1cc(Nc2nc(Nc3cnn(C)c3)c3sccc3n2)c(OC)cc1N(C)CCN(C)C | EGFR L858R/T790M | enzyme activity | ELISA | – | 0.1 µM | 18.3
COc1cc2nccc(Oc3ccc(NC(=O)c4c5n(n(-c6ccc(F)cc6)c4=O)CCCC5)cc3)c2cc1OC | EGFR | enzyme activity | – | – | 0.1 µM | -2
CS(=O)(=O)Nc1cc(-c2ccc3ncnc(Nc4ccc(F)c(Cl)c4)c3c2)cnc1Cl | EGFR | enzyme activity | FRET | – | 10 µM | 90 to 100
CC/C(=N\NC(=O)NCc1cccc(O)c1)c1ccc(O)c(C)c1O | Epidermal growth factor receptor (EGFR, Homo sapiens, UniProt P00533, del746-750) | enzyme activity | – | – | 0.1 µM | -0.6
CCC(=O)Nc1cc(Nc2nc(N3CCc4sccc4C3)c3cccnc3n2)c(OC)cc1N1CCN(CCO)CC1 | EGFR L858R/T790M | enzyme activity | ELISA | – | 0.1 µM | 30.3
COc1cc(-c2cc(-c3ccc(N4CCNCC4)cc3)cnc2N)cc(OC)c1OC | Epidermal growth factor receptor (EGFR, Homo sapiens, UniProt P00533, T790M) | enzyme activity | – | – | 1 µM | 4
CNCc1ccc(-c2cc(-c3nc(-c4ccc(S(=O)(=O)C(C)C)cc4)cnc3N)on2)cc1 | EGFR | enzyme activity | – | – | 2 µM | 0
CNc1cccc2cc(C(=O)Nc3ccc(C(=O)O)cc3)c(=O)[nH]c12 | EGFR | enzyme activity | – | – | 10 µM | -1.7
CCC(=O)Nc1cc(Nc2nc(N3CCc4sccc4C3)c3cccnc3n2)c(OC)cc1N1CCOCC1 | EGFR L858R/T790M | enzyme activity | ELISA | – | 0.1 µM | 7.6
COCCOc1cc2ncnc(Nc3cccc(OCCn4ccnc4[N+](=O)[O-])c3)c2cc1OCCOC | EGFR | enzyme activity | FRET | – | 1 µM | 28
COc1cc2ncnc(Nc3ccc(Oc4ccccc4)c(C)c3C)c2cc1OC | Epidermal growth factor receptor (EGFR, Homo sapiens, UniProt P00533, L861Q) | enzyme activity | – | – | 1 µM | 86
C=C(Cl)C(=O)Nc1cc(Nc2nc(N3CCc4sccc4C3)c3sccc3n2)c(OC)cc1N(C)CCN(C)C | EGFR L858R/T790M | enzyme activity | ELISA | – | 0.1 µM | 90.3
C=CC(=O)Nc1cc(Nc2nccc(Nc3cc(Cl)c(F)cc3C(C)(C)O)n2)c(OC)cc1N1CC[C@@H](N(C)C)C1 | EGFR L858R/T790M | enzyme activity | – | – | 1 µM | 99
COc1cc2ncnc(Nc3ccc(Oc4ccccc4)cc3C)c2cc1OC | EGFR L858R | enzyme activity | – | – | 1 µM | 64
C=CC(=O)Nc1cc(Nc2nc(Nc3cnn(C)c3)c3sccc3n2)c(OC)cc1N(C)CCN(C)C | EGFR L858R/T790M | enzyme activity | ELISA | – | 0.1 µM | 6.7
CS(=O)(=O)Nc1cccc(-c2csc(NC(=O)CSc3nc4nccnc4c(=O)n3CCc3ccccc3)n2)c1 | EGFR L858R | enzyme activity | – | – | 10 µM | -1
CNc1cc(Oc2cc(C(=O)Nc3cc(N4CCN(C)CC4)cc(C(F)(F)F)c3)ccc2C)ncn1 | EGFR | target engagement in cells | chemoproteomics | Huh-7 | 1 µM | -15.5
CN(C)C1CCN(CC#Cc2nn(C3CCCC3)c3nc(NCc4ccccc4)ncc23)C1 (stereo not shown) | EGFR | enzyme activity | FRET | – | 1 µM | 7
CCC(=O)Nc1cc(Nc2nc(N3CCc4sccc4C3)c3cccnc3n2)c(OC)cc1N1CCN(C(C)=O)CC1 | EGFR L858R/T790M | enzyme activity | ELISA | – | 0.1 µM | 10
COc1cc2ncnc(Nc3cccc(OCCn4ccnc4[N+](=O)[O-])c3)c2cc1OCCCN1CCOCC1 | EGFR | enzyme activity | FRET | – | 1 µM | 30
C=CC(=O)Nc1cc(Nc2nc(N3CCc4sccc4C3)c3cccnc3n2)c(OC)cc1N1CCN(C(C)=O)CC1 | EGFR L858R/T790M | enzyme activity | ELISA | – | 0.1 µM | 19.4
O=C(CSc1nc2nccnc2c(=O)n1CCc1ccccc1)Nc1nccs1 | EGFR L858R | enzyme activity | – | – | 10 µM | 1
